Data on 1 compound can be found in ChEMBL document CHEMBL4665651, “Design, synthesis, and biological evaluation of some novel 4-aminoquinazolines as Pan-PI3K inhibitors” (Bioorg Med Chem, 2019).

Assay [1] has as its system MCF7. The experiment in a line: Induction of apoptosis in human MCF7 cells assessed as late apoptotic cells at 0.8 uM incubated for 48 hrs by annexin V-FITC and propidium iodide staining based flow cytometry analysis (reference value: 9.2 %). In kind it is functional.
In assay [2] the test system is MCF7. Description: Induction of apoptosis in human MCF7 cells assessed as late apoptotic cells at 0.4 uM incubated for 48 hrs by annexin V-FITC and propidium iodide staining based flow cytometry analysis (reference value: 9.2 %). In kind it is functional.
Assay [3] concerns the target Phosphatidylinositol 4,5-bisphosphate 3-kinase catalytic subunit beta isoform (Homo sapiens, UniProt P42338). Description: Inhibition of PI3Kbeta (unknown origin) using lipid as substrate incubated for 15 mins followed by substrate addition and measured after 60 mins ADPGloTM reagent based assay. Summed up: (§1)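 ADP-Glo luminescent readout of ADP formed. Isoforms tested: p110α/p85α, p110β/p85α, p120γ and p110δ/p85α, each in PI3K reaction buffer with lipid substrate. Enzyme preincubated with compound for 15 min at room temperature. ADP-Glo reagent added for 40 min, then detection reagent for 40 min. IC50 from normalized nonlinear dose–response fit.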

Assay [4] deals with MCF7. The experiment in a line: Induction of apoptosis in human MCF7 cells assessed as viable cells at 0.2 uM incubated for 48 hrs by annexin V-FITC and propidium iodide staining based flow cytometry analysis (reference value: 87.7 %). In kind it is functional. To be noted: read-out: Activity.
Assay [5] deals with MCF7. Description: Induction of apoptosis in human MCF7 cells assessed as viable cells at 0.4 uM incubated for 48 hrs by annexin V-FITC and propidium iodide staining based flow cytometry analysis (reference value: 87.7 %). In kind it is functional. Particulars: read-out: Activity.
For assay [6], the target named is T1, Phosphatidylinositol 4,5-bisphosphate 3-kinase catalytic subunit delta isoform (Homo sapiens, UniProt O00329).
T1 sequence (O00329 whole entry): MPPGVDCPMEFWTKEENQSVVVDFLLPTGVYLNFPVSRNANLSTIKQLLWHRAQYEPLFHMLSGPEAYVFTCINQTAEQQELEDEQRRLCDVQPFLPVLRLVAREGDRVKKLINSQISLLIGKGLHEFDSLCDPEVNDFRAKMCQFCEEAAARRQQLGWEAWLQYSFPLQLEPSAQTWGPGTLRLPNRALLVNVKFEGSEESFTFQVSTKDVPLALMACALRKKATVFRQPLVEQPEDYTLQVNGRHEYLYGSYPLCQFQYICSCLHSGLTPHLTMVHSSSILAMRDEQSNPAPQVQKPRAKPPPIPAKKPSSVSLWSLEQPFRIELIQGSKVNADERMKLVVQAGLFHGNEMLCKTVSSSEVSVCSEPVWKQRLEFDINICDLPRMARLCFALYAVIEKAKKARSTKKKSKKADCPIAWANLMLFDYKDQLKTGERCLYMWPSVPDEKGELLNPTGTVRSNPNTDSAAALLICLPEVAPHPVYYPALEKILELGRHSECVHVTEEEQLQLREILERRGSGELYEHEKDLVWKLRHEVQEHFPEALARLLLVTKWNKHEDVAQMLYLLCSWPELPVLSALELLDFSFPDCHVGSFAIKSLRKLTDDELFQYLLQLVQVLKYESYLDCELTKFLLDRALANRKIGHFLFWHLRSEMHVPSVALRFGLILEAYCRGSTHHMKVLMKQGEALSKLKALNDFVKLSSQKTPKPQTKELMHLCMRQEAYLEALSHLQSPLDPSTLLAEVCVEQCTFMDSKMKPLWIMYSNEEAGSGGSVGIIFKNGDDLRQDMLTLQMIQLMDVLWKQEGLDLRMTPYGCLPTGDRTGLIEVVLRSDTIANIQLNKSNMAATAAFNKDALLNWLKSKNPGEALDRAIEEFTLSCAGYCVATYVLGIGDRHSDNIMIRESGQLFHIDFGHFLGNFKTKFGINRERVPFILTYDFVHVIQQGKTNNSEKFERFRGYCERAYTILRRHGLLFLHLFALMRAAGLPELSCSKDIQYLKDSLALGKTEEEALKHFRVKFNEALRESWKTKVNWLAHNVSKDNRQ
The experiment in a line: Inhibition of PI3Kdelta (unknown origin) using lipid as substrate incubated for 15 mins followed by substrate addition and measured after 60 mins ADPGloTM reagent based assay. The method, boiled down:
as §1

For assay [7], the system named is MCF7. The experiment in a line: Induction of apoptosis in human MCF7 cells assessed as early apoptotic cells at 0.2 uM incubated for 48 hrs by annexin V-FITC and propidium iodide staining based flow cytometry analysis (reference value: 2.7 %). In kind it is functional.
In assay [8] the test system is MCF7. The experiment in a line: Antiproliferative activity against human MCF7 cells assessed as reduction in cell viability incubated for 72 hrs by SRB assay. In kind it is functional, cell-based. To be noted: MCF7, 72 h. The method, boiled down: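 Cell lines grown at 37 °C in 5% CO₂: A549 in RPMI1640, MCF-7 in DMEM, each with 10% FBS plus penicillin/streptomycin/amphotericin B. Cells exposed to a range of compound concentrations for 72 h, then TCA-fixed and SRB-stained. Growth inhibition = 100 − 100×(OD sample − OD day 0)/(OD negative control − OD day 0). IC50 from non-linear regression of percent growth against concentration.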

In assay [9] the test system is MCF7. Description: Inhibition of colony formation in human MCF7 cells at 0.2 to 0.8 uM incubated for 72 hrs by crystal violet staining based assay. In kind it is functional, cell-based. Particulars: dose microM 0.2-0.8, time 72.0 hrs. Summed up:
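MCF-7 cells seeded at 3×10³ cells per well in 6-well plates. Exposed to 0, 0.2, 0.4 or 0.8 μM for 72 h, then grown one week in drug-free medium. Colonies stained with crystal violet and photographed.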

In a further assay the test system is HUVEC. The experiment in a line: Cytotoxicity against HUVEC cells assessed as reduction in cell viability incubated for 72 hrs by SRB assay. In kind it is cell-based. To be noted: Homo sapiens. Summed up:
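Normal cells exposed to a range of compound concentrations for 72 h at 37 °C in 5% CO₂. Cells TCA-fixed and viability read by SRB protein staining, normalized to day-0 and negative-control OD. IC50 from non-linear regression; values are means of triplicate measurements.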

Assay [10] relates to MCF7. The experiment in a line: Induction of apoptosis in human MCF7 cells assessed as early apoptotic cells at 0.8 uM incubated for 48 hrs by annexin V-FITC and propidium iodide staining based flow cytometry analysis (reference value: 2.7 %). In kind it is functional.
In another assay the test system is HCT-116. The experiment in a line: Antiproliferative activity against human HCT-116 cells assessed as reduction in cell viability incubated for 72 hrs by SRB assay. In kind it is functional, cell-based. To be noted: HCT-116, 72 h.
Assay [11] relates to MCF7. Description: Inhibition of PI3K in human MCF7 cells assessed as Akt phosphorylation by Western blot analysis. In kind it is cell-based. To be noted: dose microM 0.1-10. The method, boiled down:
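MCF-7 cells treated at 0.1, 1 and 10 μM, then washed in cold PBS and lysed in RIPA buffer with protease and phosphatase inhibitors. Equal protein run on 10% SDS-PAGE and transferred to PVDF. Blots probed for total Akt and phospho-Akt (Ser473), with GAPDH as loading control.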

Assay [12] deals with Phosphatidylinositol 4,5-bisphosphate 3-kinase catalytic subunit gamma isoform (Homo sapiens, UniProt P48736). The experiment in a line: Inhibition of PI3Kgamma (unknown origin) using lipid as substrate incubated for 15 mins followed by substrate addition and measured after 60 mins ADPGloTM reagent based assay. Summed up:
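ADP-Glo luminescent readout of ADP formed. Isoforms tested: p110α/p85α, p110β/p85α, p120γ and p110δ/p85α, each in PI3K reaction buffer with lipid substrate. Enzyme preincubated with compound for 15 min at room temperature. Reaction started with 250 μM ATP stock and run 60 min at room temperature. ADP-Glo reagent added for 40 min, then detection reagent for 40 min. IC50 from normalized nonlinear dose–response fit.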

Sequence of Phosphatidylinositol 4,5-bisphosphate 3-kinase catalytic subunit gamma isoform (P48736 whole entry, canonical isoform): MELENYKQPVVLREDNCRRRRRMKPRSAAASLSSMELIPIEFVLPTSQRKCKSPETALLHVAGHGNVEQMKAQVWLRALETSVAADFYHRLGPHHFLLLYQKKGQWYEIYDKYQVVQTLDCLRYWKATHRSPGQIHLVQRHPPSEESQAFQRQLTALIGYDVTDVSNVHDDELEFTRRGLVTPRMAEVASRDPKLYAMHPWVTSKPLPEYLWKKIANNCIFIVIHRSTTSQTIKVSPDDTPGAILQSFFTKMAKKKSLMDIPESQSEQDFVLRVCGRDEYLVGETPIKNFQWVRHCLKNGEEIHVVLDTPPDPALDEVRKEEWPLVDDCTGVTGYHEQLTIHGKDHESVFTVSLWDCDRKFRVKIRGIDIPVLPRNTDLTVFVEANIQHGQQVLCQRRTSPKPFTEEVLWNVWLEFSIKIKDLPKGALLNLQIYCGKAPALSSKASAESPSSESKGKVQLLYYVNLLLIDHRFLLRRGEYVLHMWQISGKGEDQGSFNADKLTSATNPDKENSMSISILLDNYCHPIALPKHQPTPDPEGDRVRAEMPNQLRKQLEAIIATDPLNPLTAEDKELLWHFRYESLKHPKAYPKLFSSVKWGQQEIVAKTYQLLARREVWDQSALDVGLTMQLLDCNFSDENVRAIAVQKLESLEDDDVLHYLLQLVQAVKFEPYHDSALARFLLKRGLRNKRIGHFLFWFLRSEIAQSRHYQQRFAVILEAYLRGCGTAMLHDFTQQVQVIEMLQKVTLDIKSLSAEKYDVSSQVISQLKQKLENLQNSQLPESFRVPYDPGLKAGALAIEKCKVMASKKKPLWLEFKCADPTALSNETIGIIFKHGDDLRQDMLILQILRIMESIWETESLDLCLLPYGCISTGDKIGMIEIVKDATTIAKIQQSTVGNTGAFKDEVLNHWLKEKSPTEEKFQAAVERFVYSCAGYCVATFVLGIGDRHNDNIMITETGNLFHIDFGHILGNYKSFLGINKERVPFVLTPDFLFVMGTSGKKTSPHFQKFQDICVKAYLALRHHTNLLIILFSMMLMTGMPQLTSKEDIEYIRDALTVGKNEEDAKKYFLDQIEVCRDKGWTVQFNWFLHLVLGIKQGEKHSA
Sequence of Phosphatidylinositol 4,5-bisphosphate 3-kinase catalytic subunit beta isoform (P42338 whole entry, canonical isoform): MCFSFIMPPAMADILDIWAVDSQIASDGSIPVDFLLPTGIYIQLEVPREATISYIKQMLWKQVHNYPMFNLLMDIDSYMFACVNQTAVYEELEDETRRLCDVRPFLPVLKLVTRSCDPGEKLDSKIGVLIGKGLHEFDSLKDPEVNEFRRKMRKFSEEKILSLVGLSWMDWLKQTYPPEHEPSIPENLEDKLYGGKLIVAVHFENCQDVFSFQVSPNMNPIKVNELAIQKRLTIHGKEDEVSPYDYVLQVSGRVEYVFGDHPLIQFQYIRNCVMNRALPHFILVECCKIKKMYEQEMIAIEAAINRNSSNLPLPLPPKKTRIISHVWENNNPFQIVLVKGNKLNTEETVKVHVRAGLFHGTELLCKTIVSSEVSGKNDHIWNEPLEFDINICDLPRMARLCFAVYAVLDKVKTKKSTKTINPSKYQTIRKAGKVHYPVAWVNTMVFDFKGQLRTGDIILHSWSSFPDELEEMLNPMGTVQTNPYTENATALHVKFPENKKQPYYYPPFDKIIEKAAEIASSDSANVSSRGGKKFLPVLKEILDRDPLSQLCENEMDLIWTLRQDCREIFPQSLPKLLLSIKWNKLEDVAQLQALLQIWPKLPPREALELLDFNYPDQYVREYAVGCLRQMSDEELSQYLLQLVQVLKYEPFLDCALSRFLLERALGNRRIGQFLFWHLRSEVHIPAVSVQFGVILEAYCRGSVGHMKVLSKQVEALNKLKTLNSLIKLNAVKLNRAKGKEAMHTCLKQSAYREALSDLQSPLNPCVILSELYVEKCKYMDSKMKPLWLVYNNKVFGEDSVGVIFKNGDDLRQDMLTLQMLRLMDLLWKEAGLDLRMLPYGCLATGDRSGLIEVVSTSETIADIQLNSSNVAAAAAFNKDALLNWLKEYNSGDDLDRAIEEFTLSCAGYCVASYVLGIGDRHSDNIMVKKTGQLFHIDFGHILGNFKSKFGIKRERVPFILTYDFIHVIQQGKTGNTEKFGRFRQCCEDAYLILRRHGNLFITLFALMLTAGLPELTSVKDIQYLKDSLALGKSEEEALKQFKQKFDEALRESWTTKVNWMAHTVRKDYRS

Turning to `COc1ncc(-c2ccc3ncnc(Nc4cnn(CCO)c4)c3c2)cc1NS(=O)(=O)c1ccc(F)cc1F`, the Activity in the assay with MCF7 [1] is listed as 22.7%; in the assay with MCF7 [2], 23.6%; with MCF7 [7], 2.8%; in the assay with MCF7 [10], 4.8%. Besides, the 50% inhibitory concentration (IC50) in assay [3] was found to be 2.99 nM; in assay [6] it was 0.48 nM; in the assay on MCF7 [8] it was 220 nM; with HUVEC, 19.6 µM; in the assay on HCT-116 it was 330 nM; in [12], 0.58 nM. In addition, the viability at 0.2 µM with MCF7 [4] is 74.7%. Also, in the assay with MCF7 [5], the viability at 0.4 µM amounted to 70%. The inhibition entry with MCF7 [9] and with MCF7 [11] was “Dose-dependent effect” each time.
